High-throughput results from PubChem BioAssay.
ABCG2 block – blocks JC-1 efflux by human ABCG2 transporter; IgMXP3 cells, flow cytometry; inhibition, % at 6.6 µM; 190,000 compounds, 0.1% hits; AID 1325;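 active = inhibition above 80%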;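 also: 0% = DMSO and 100% = nicardipine control wells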
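material = IgMXP3 (ABCG2) plus far-red-tagged CCRF-Adr (ABCB1) cells | amount = 3 million cells/mL, equal mix of both lines | also added = JC-1 transporter substrate | dosing = one concentration, 6.6 µM final | schedule = 10 min at 25 °C | measured by = flow cytometric JC-1 green MFI at 530 nm | read-out basis = percent efflux inhibition, scaled nicardipine 100% to DMSO 0%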
ABCB6 inh 2 – inhibitors of human ABC transporter ABCB6; Q9NP58; K562-ABCB6 porphyrin accumulation, flow cytometry, 1 h; active compounds read low; fluorescence ratio to DMSO, % at 10 µM; 360,000 compounds, 0.19% hits;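 active = fluorescence ratio to DMSO below 75%, the collection mean minus 3 SD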;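 also: signal is porphyrin accumulated inside mitochondria; 100% equals median channel fluorescence of DMSO control wells; lower ratio means ABCB6 inhibition with less porphyrin fluorescence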
p97 ATPase inh – human p97 ATPase inhibition; inhibition, % at 8 µM; recombinant p97 ATPase, Kinase-Glo ATP luminescence, 3 h; 220,000 compounds, 0.42% hits; in the data active = inhibition above about 15%;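 also: 0% = DMSO vehicle and 100% = wells lacking enzyme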
ABCB1 block – blocks JC-1 efflux by human ABCB1 transporter | inhibition, % at 6.6 µM | AID 1326 | 190,000 compounds, 0.067% hits | P08183 | CCRF-Adr cells, flow cytometry; in the data active = inhibition above about 40%;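 also: 0% = vehicle and 100% = reference inhibitor; higher value means more JC-1 retained so stronger ABCB1 efflux block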
Rad51 HR inh – blocks human Rad51 in homologous recombination; Q06609; hRad51 DNA strand exchange, fluorescence dequenching; inhibition, % at 10 µM; 200,000 compounds, 0.085% hits;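 active = inhibition above 40% at the single screening dose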;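 also: 0% = DMSO control wells and 100% = blanks with heterologous ssDNA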
Target sequence (Q06609 whole entry, looked up): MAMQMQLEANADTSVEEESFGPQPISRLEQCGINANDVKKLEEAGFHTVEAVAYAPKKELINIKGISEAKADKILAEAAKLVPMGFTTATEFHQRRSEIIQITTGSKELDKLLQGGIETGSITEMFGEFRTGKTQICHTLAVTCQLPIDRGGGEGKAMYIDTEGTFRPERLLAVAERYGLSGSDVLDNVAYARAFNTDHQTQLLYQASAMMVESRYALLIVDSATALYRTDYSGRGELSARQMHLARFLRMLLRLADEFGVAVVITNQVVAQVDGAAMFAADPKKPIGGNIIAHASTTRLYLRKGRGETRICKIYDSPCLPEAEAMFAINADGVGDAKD
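Assay system: Human Rad51 nucleoprotein filaments preassembled on unlabelled ssDNA | Reagent: Donor/quencher-labelled 47-bp dsDNA substrate | Doses: One concentration, 10 µM final | Times: 37 °C 15-min filament assembly, 30-min compound preincubation, 15-min exchange | Technique: Fluorescein emission 520 nm, excitation 485 nm | Benchmarks: Plate control and blank wells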
HSV replic up – increases HSV replication in cells. AID 1956. maximum fold increase. 220,000 compounds, 0.005% hits. HSV replication augmentation in cells, fold increase; in the data active = maximum fold increase above about 1.5; tested in PC3 cells
p97 inh conf – confirmation of human p97 ATPase inhibitors; recombinant p97 ATPase, Kinase-Glo ATP luminescence; 760 compounds, 44% hits; inhibition, % at 8 µM; AID 1517; shares compounds with p97 ATPase inh;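 active = percent inhibition of p97 ATPase above a set limit, the primary screen's mean plus 3 SD, cut at about 15% in these data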;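 also: 0% = DMSO wells and 100% = wells lacking p97 protein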
The depositor's hits bear a star; i = inactive; ? = inconclusive; / = no result shown. Shown are actives, neighbours in structure and some others; about 0.55% of the full set was active somewhere.

SMILES | ABCG2 block | ABCB6 inh 2 | p97 ATPase inh | ABCB1 block | Rad51 HR inh | HSV replic up | p97 inh conf
CCOC(=O)C1=C(C)OC2(O)c3ccccc3C(=O)C12O (centres undefined) | / | 97 | 17* | / | -9 | i | 27*
CC1=C(C(=O)N(C)C)CC(CC(=O)NCc2cccs2)C(=O)N1Cc1ccc(C(C)(C)C)cc1 (centres undefined) | / | 98 | / | / | / | / | /
Cc1cccc(C(=O)Nc2sc(-c3ccccc3)cc2C(=O)O)c1 | / | 101 | 3 | / | / | i | /
Cc1ccc(C(C(=O)NCc2ccco2)N(C(=O)Cn2nnc3ccccc32)c2ccccc2)o1 (centres undefined) | 2 | 100 | 16* | 1 | -1 | i | 8
CC1=NN(c2ccccc2)C(=O)/C1=C\c1ccc(Oc2ccc([N+](=O)[O-])cc2[N+](=O)[O-])cc1 | -2 | 102 | 23* | -1 | / | i | 9
COc1ccc(NC(=O)[C@@H]2CCCN2S(=O)(=O)c2ccc(Cl)cc2)cc1 | / | 100 | / | / | / | / | /
COC(=O)c1ccccc1NC(=S)NC(=O)C1CCCCC1 | 2 | 105 | 18* | 0 | / | / | 19*
CCN1C(=O)CS/C1=N\S(=O)(=O)c1ccc(Cl)cc1 | 7 | 102 | 0 | 1 | 5 | i | /
COC(=O)c1ccccc1NC(=S)NC(=O)c1ccccc1C | 21 | 97 | 36* | 1 | / | / | 39*
O=C(c1ccco1)N1CCN(C2CN(Cc3ccc([N+](=O)[O-])cc3)S(=O)(=O)C2)CC1 (centres undefined) | / | 110 | / | / | / | / | /
Cc1cc(OCC(=O)OCC(=O)N(Cc2ccccc2)C(C)(C)C)ccc1Cl | / | 96 | / | / | / | / | /
Cc1nnc(SCC(=O)Nc2ccccc2)c2ccccc12 | / | 100 | / | / | / | / | /
O=C1CCCN1CCCN1C(=O)N[C@@H](Cc2ccccc2)C1=O | 6 | 100 | 9 | 2 | -11 | i | /
Nc1c(C(=O)N/N=C/c2cccnc2)oc2nc(-c3ccco3)cc(-c3ccco3)c12 | / | 99 | 17* | / | -98 | i | 4
O=C(CNC(=O)c1ccc(F)cc1)N/N=C/c1ccc(O)c([N+](=O)[O-])c1 | 4 | 102 | 22* | -1 | 2 | i | 5
CC1=NN(c2ccc(C)cc2C)C(=O)C1C(c1ccccc1O)C1C(=O)N(c2ccc(C)cc2C)N=C1C (centres undefined) | 0 | 95 | 28* | 2 | / | i | 8
O=C(CSc1ccsc1[N+](=O)[O-])N1CCN(c2ccccn2)CC1 | 8 | 101 | 18* | 1 | 4 | i | 8
C=CCNCC(O)COc1ccc(C(C)=O)cc1OC (centres undefined) | / | 98 | 18* | / | -8 | i | 10
N#C/C(=C/c1ccc(-c2ccc(C(=O)O)c(Cl)c2)o1)C(=O)NCC1CCCO1 (centres undefined) | -2 | 106 | 27* | 0 | 0 | i | 37*
COc1ccc(NC(=O)c2cc(C)nc3ccccc23)cc1S(=O)(=O)N1CCOCC1 | / | 98 | / | / | / | / | /
COc1cc(/C=C/c2ccc3c(Br)cc(Br)c(O)c3n2)ccc1O | / | 144 | 18* | / | 0 | ? | 15*
N#CC(c1nc2ccccc2nc1N1CCCC1)S(=O)(=O)c1ccccc1 (centres undefined) | 1 | 183 | 17* | 0 | -43 | ? | 4
CC(C)Nc1nc(Nc2ccc(Cl)cc2F)c2sccc2n1 | / | 92 | / | / | / | / | /
C[C@H](CO)N1C[C@H](C)[C@@H](CN(C)C(=O)Nc2ccc3c(c2)OCO3)Oc2ccc(NS(=O)(=O)c3cn(C)cn3)cc2C1=O | / | 96 | / | / | / | / | /
CCc1nc2ccc(C(=O)Nc3ccc(C(=O)N(C)C)cc3)cn2c1N(C)CCCc1ccccc1 | / | 86 | / | / | / | / | /
SMILES | ABCG2 block | ABCB6 inh 2 | p97 ATPase inh | ABCB1 block | Rad51 HR inh | HSV replic up | p97 inh conf
CC(C)c1ccc(C(C(=O)NC2CCCCC2)N(C(=O)c2csnn2)C2CC2)cc1 (centres undefined) | / | 94 | / | / | / | / | /
O=C(NC1CCCCC1)C1c2ccccc2OCC(=O)N1CC(F)(F)F (centres undefined) | / | 99 | / | / | / | / | /
COc1ccc(/C=N/Nc2nnc(-c3ccccc3)c(=O)[nH]2)cc1 | 11 | 97 | 17* | 1 | 2 | i | 38*
Oc1ccccc1Nc1nc(NCc2ccccc2)c2ccccc2n1 | 0 | 102 | 26* | 0 | -9 | i | 31*
CC(=O)NC(c1ccc(F)c(F)c1)c1nc(-c2ccccc2C)cs1 (centres undefined) | / | 93 | / | / | / | / | /
COc1cccc(CN2CCC(C)(Oc3cccc(Cl)c3)C2)c1OC (centres undefined) | / | 98 | / | / | / | / | /
COC(=O)c1ccccc1NC(=S)NC(=O)c1ccccc1 | 4 | 94 | 26* | 1 | -7 | i | 21*
CN(C/C=C/c1ccccc1)Cc1cccc2ccccc12 | / | 98 | / | / | / | / | /
